Measured values as given in ChEMBL document CHEMBL1150393, “Evaluation of radiolabeled (hetero)aromatic analogues of N-(2-diethylaminoethyl)-4-iodobenzamide for imaging and targeted radionuclide therapy of melanoma” (J Med Chem, 2008).
Blank lines part the entries; values can stand above or below the compound they belong to.

Tests used:
Type in all cases: ADME, organism-based
Conditions in all cases: in vivo
[1] = Ratio of drug level in tumor to liver of C57BL/6 mouse bearing mouse B16-F0 cells at 0.74 to 0.92 MBq, iv after 72 hrs
Procedure, shortened: (§1)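 Tumour and organ radioactive concentrations came from whole-body cryosection counting (40 µm slices, eight per mouse, two mice per time) after tail-vein injection of the [¹²⁵I]-labelled compound (0.1 µmol) into male C57BL6 mice bearing s.c. B16-F0 melanoma. Each value is the ratio of the tumour concentration to the organ concentration.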

[2] = test system: Liver; experiment: Biodistribution in liver of C57BL/6 mouse bearing mouse B16-F0 cells at 0.74 to 0.92 MBq, iv after 72 hrs
Procedure, shortened: (§2)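 Male C57BL6 mice with s.c. left-flank B16-F0 melanoma (5 × 10⁵ cells in PBS). Two mice per time point frozen in liquid nitrogen after CO₂ sacrifice. Eight 40 µm whole-body cryosections per mouse read by multiwire proportional counter. cpm/mm² converted to kBq/g and expressed as %ID/g.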

[3] = Biodistribution in gall bladder of C57BL/6 mouse bearing mouse B16-F0 cells at 0.74 to 0.92 MBq, iv after 3 hrs; procedure, shortened: as §2
[4] = Biodistribution in glandula seminalis of C57BL/6 mouse bearing mouse B16-F0 cells at 0.74 to 0.92 MBq, iv after 1 hr; procedure, shortened: as §2
[5] = Biodistribution in glandula seminalis of C57BL/6 mouse bearing mouse B16-F0 cells at 0.74 to 0.92 MBq, iv after 3 hrs; procedure, shortened: as §2
[6] = Biodistribution in glandula seminalis of C57BL/6 mouse bearing mouse B16-F0 cells at 0.74 to 0.92 MBq, iv after 6 hrs; procedure, shortened: as §2
[7] = Biodistribution in gall bladder of C57BL/6 mouse bearing mouse B16-F0 cells at 0.74 to 0.92 MBq, iv after 1 hr; procedure, shortened: as §2
[8] = test system: Muscle tissue; experiment: Biodistribution in muscle of C57BL/6 mouse bearing mouse B16-F0 cells at 0.74 to 0.92 MBq, iv after 24 hrs; procedure, shortened: as §2
[9] = test system: Pancreas; experiment: Biodistribution in pancreas of C57BL/6 mouse bearing mouse B16-F0 cells at 0.74 to 0.92 MBq, iv after 24 hrs; procedure, shortened: as §2
[10] = test system: Kidney; experiment: Biodistribution in kidney of C57BL/6 mouse bearing mouse B16-F0 cells at 0.74 to 0.92 MBq, iv after 72 hrs; procedure, shortened: as §2
[11] = test system: Bone marrow; experiment: Biodistribution in bone marrow of C57BL/6 mouse bearing mouse B16-F0 cells at 0.74 to 0.92 MBq, iv after 1 hr; procedure, shortened: as §2
[12] = Ratio of drug level in tumor to brain of C57BL/6 mouse bearing mouse B16-F0 cells at 0.74 to 0.92 MBq, iv after 24 hrs; procedure, shortened: as §1
[13] = Ratio of drug level in tumor to brain of C57BL/6 mouse bearing mouse B16-F0 cells at 0.74 to 0.92 MBq, iv after 72 hrs; procedure, shortened: as §1
[14] = test system: Brain; experiment: Biodistribution in brain of C57BL/6 mouse bearing mouse B16-F0 cells at 0.74 to 0.92 MBq, iv after 24 hrs; procedure, shortened: as §2
[15] = test system: Brain; experiment: Biodistribution in brain of C57BL/6 mouse bearing mouse B16-F0 cells at 0.74 to 0.92 MBq, iv after 72 hrs; procedure, shortened: as §2
[16] = Biodistribution in intestinal content of C57BL/6 mouse bearing mouse B16-F0 cells at 0.74 to 0.92 MBq, iv after 72 hrs; procedure, shortened: as §2

Ratio [1]: 7.26
Drug uptake [2]: 1.23 % ID/g
Compound: CCN(CC)CCNC(=O)c1ccc2cc([125I])ccc2n1.Cl.Cl

Drug uptake [3]: 6.78 % ID/g
Drug uptake [4]: 6.79 % ID/g
Drug uptake [5]: 3.78 % ID/g
Drug uptake [6]: 3.55 % ID/g
Drug uptake [7]: 8.68 % ID/g
Compound: CCN(CC)CCNC(=O)c1ccc([125I])nc1.Cl.Cl

Ratio [1]: 1.38
Drug uptake [2]: 0.61 % ID/g
Drug uptake [8]: 0.19 % ID/g
Drug uptake [9]: 0.09 % ID/g
Drug uptake [10]: 0.71 % ID/g
Compound: CCN(CC)CCNC(=O)c1cc2cc([125I])ccc2[nH]1.Cl

Drug uptake [11]: 4.58 % ID/g
Compound: CCN(CC)CCNC(=O)c1cnc2cc([125I])ccc2n1.Cl.Cl

Ratio [12]: 68.5
Ratio [13]: 23.5
Drug uptake [14]: 0.04 % ID/g
Drug uptake [15]: 0.1 % ID/g
Drug uptake [16]: 0.7 % ID/g
Compound: CCN(CC)CCNC(=O)c1c[nH]c2ccc([125I])cc2c1=O.Cl.Cl

Drug uptake [3]: 41.51 % ID/g
Compound: CCN(CC)CCNC(=O)c1ccc2cncc([125I])c2n1.Cl.Cl
